SENP8 block-1: blocks human SENP8 cleavage of Nedd8 substrate | Q96LD8 | recombinant SENP8, Nedd8 substrate fluorescence | inhibition, % at 20 µM | actives 0.64% (n = 360,000); in the data active = inhibition mostly above about 40%, no sharp cut-off; inactive = mostly below about 27%
SENP8 block-2: blocks the human protease SENP8; Q96LD8; purified SENP8, Z-RLRGG-aminoluciferin cleavage, luminescence; inhibition, % at 10 µM; actives 1.2% (n = 330,000); AID 2540; in the data active = inhibition above about 50%
SENP6 inh: SENP6 protease inhibition | inhibition, % at 10 µM | Recombinant SENP6 catalytic domain, aminoluciferin luminescence | actives 1.8% (n = 330,000) | AID 2599 | Q9GZR1;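 active = inhibition above about 50% at the single tested dose, limit read from the data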
Apaf-1 inh: blocks human Apaf-1 apoptosome activity | O14727 | reconstituted apoptosome caspase-3 activity, DEVD-Rh110 fluorescence | inhibition, % at 20 µM | actives 0.71% (n = 330,000); active = inhibition of at least 40% at 20 µM
Target sequence (O14727 whole entry, looked up): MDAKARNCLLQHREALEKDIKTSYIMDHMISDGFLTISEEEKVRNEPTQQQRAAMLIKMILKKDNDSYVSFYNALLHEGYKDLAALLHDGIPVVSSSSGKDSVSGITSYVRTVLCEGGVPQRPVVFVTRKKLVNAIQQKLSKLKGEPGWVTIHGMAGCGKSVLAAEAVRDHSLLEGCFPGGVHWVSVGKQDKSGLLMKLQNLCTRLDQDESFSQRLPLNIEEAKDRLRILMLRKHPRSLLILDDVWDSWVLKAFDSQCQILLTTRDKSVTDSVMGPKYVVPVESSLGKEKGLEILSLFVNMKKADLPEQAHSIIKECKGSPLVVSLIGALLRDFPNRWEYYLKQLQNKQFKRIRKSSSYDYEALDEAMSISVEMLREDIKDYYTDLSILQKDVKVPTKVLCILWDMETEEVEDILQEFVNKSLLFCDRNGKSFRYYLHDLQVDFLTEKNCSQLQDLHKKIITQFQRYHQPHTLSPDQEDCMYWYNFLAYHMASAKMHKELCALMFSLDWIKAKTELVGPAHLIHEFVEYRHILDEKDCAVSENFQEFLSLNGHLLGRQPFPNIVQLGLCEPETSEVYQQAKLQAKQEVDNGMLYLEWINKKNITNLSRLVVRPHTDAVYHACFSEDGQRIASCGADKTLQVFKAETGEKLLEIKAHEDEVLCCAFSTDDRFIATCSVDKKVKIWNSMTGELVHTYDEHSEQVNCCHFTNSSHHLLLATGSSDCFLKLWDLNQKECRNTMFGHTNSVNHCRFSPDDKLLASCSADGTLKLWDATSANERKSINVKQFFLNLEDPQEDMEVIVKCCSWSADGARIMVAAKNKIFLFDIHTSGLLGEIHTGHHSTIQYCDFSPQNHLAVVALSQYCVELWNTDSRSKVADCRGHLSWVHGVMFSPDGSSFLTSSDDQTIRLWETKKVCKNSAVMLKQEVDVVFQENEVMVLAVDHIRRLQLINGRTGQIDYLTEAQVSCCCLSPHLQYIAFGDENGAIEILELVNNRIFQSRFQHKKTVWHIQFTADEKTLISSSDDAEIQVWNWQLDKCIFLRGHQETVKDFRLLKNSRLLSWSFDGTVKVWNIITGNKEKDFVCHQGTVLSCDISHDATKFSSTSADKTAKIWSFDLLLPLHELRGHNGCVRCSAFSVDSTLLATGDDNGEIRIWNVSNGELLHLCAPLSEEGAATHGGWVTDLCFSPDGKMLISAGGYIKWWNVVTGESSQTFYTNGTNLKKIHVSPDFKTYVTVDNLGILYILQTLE
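System: Apoptosome proteins | Medium: Hepes pH 7.5 with detergent and BSA | Also added: Cytochrome c trigger plus (Z-DEVD)2-Rh110 caspase-3 substrate | Incubation: 30 min compound preincubation, 50 min activation, room temperature | Detection: Rhodamine 110 fluorescence at Ex 480/Em 540 nm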
UBC13 inh: human UBC13 polyubiquitination inhibition; AID 485273; actives 0.47% (n = 330,000); UBC13 polyubiquitin chain formation, TR-FRET; inhibition, % at 20 µM; in the data active = inhibition above about 45%, passing the limit was not always enough
SENP7 inh: inhibitors of human SENP7 protease. recombinant SENP7, Z-RLRGG-aminoluciferin luminescence, 40 min. actives 1.5% (n = 330,000). inhibition, % at 5 µM. AID 434973;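 active = inhibition above about 50% at the single test dose, limit read from the data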
SENP8 confirm: confirmation of human SENP8 protease inhibitors; Recombinant SENP8, Z-RLRGG-aminoluciferin luminescence, 60 min; actives 40% (n = 6,200); shares compounds with SENP7 inh; inhibition, % at 12.5 µM;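 active = mean inhibition across replicates above about 50%, limit read from the data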
SENP6 confirm: human SENP6 inhibition, confirmed | shares compounds with SENP7 inh | recombinant SENP6, Z-RLRGG-aminoluciferin luminescence | inhibition, % at 12.5 µM | actives 58% (n = 6,200) | AID 488915
SENP7 conf: human SENP7 inhibition, confirmed; shares compounds with SENP7 inh; recombinant SENP7, Z-RLRGG-aminoluciferin luminescence, 40 min; inhibition, % at 12.5 µM; actives 69% (n = 6,200)
Casp3 select: caspase-3 inhibition (SENP selectivity assay); purified caspase-3, Z-DEVD-aminoluciferin luminescence, 60 min; actives 60% (n = 6,200); inhibition, % at 12.5 µM; AID 488918; shares compounds with SENP7 inh;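 active = mean inhibition above about 50%, limit read from the data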
Luc interf: counter-screen for SENP inhibitors: luminescence interference; shares compounds with SENP7 inh; Pre-incubated SENP8/Z-RLRGG-aminoluciferin, luciferase luminescence interference; AID 488919; inhibition, % at 12.5 µM; actives 39% (n = 6,200);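 active = mean inhibition above about 50% when retested at one dose, limit read from the data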
Large screens that a line does not name were inactive (follow-up assays come after a bar, where shown). This is a sample that favours compounds with a hit; in the whole collection about 3% have one here.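 Rule for the calls, unless noted: active = mean inhibition above about 50% in the one-dose retest (limit read from the data); inactive = the rest.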

Cc1cccc(/N=C/c2sc3ccccc3c2O)n1	SENP8 block-2 62, SENP6 inh 80, SENP7 inh 90 | SENP8 confirm inactive | SENP6 confirm inactive | SENP7 conf inactive | Casp3 select inactive | Luc interf inactive
CCOc1ccc(/C=C/C(=O)Nc2ccc(C(N)=O)cc2)cc1OC	none
Cc1ccc2c(c1)Cc1nc3ccccc3nc1-2	SENP8 block-2 96, SENP6 inh 98, SENP7 inh 100 | SENP8 confirm inactive | SENP6 confirm 99 | SENP7 conf 103 | Casp3 select 98 | Luc interf 68
Cc1ccc2oc(Nc3nc(-c4ccccc4)cc(=O)[nH]3)nc2c1	none (no result: SENP8 block-1)
Cc1ccc2c(c1)c1c3n2CCN(C(=O)CN2CCN(C)CC2)C3CCC1 (stereo not given)	none
CN1CC=C2C(C#N)=C(N)C(C#N)(C#N)[C@H](c3ccoc3)[C@H]2C1	SENP6 inh 75.9 | SENP8 confirm inactive | SENP6 confirm inactive | SENP7 conf inactive | Casp3 select inactive | Luc interf inactive
COc1ccc(Cn2c(/C=C/c3ccccc3)nc3ccccc32)cc1	SENP8 block-2 81, SENP6 inh 89, SENP7 inh 88 | SENP8 confirm 90 | SENP6 confirm 91 | SENP7 conf 99 | Casp3 select 71 | Luc interf inactive
Nc1c(C(=O)Nc2cccc(C(=O)O)c2)sc2nc3c(cc12)CCCC3	SENP6 inh 71 | SENP8 confirm 74 | SENP6 confirm 68 | SENP7 conf 88 | Casp3 select inactive | Luc interf inactive
Cc1cc(NC(=O)c2ccccc2)ncc1NC(=O)c1cccs1	SENP8 block-2 72, SENP6 inh 64 | SENP8 confirm 76 | SENP6 confirm 74 | SENP7 conf 93 | Casp3 select 90 | Luc interf 80
Cc1ccc(-n2ncc(C(=O)NCC3CCN(C4CCCC4)C3)c2C2CCN(C(=O)OC(C)(C)C)CC2)cc1 (stereo not given)	none
CC1(C(=O)NS(=O)(=O)c2cccc(C#N)c2)CCN1C(=O)Cc1ccc(Cl)cc1Cl (stereo not given)	none (no result: SENP8 block-2, SENP6 inh, Apaf-1 inh, UBC13 inh, SENP7 inh)
CC1(C(=O)NS(=O)(=O)c2ccc(Cl)s2)CCN1C(=O)Cc1ccc(-c2ccccc2)cc1 (stereo not given)	none (no result: SENP8 block-2, SENP6 inh, Apaf-1 inh, UBC13 inh, SENP7 inh)
C[C@H]1CN([C@@H](C)CO)C(=O)CCCn2cc(nn2)CO[C@@H]1CN(C)C(=O)Nc1cccc(Oc2ccccn2)c1	none (no result: SENP8 block-2, SENP6 inh, Apaf-1 inh, UBC13 inh, SENP7 inh)
C=CCOc1cccn2c(N(C)C(=O)c3ccc(OC)cc3)c(CC)nc12	none (no result: SENP8 block-2, SENP6 inh, Apaf-1 inh, UBC13 inh, SENP7 inh)
CCOC(=O)c1cc2ccc3ccccc3c2s1	SENP6 inh 58 | SENP8 confirm inactive | SENP6 confirm inactive | SENP7 conf 54 | Casp3 select inactive | Luc interf inactive
O=C(Nc1ccc(-c2ccccc2)cc1)c1ccc2c(c1)S(=O)(=O)c1ccccc1C2=O	none
O=C(Nc1nnc(-c2ccco2)s1)c1ccccc1	SENP6 inh 67.7 | SENP8 confirm inactive | SENP6 confirm 53.9 | SENP7 conf 85.0 | Casp3 select 77.0 | Luc interf inactive
O=C(Nc1sc2c(c1C(=O)O)CCCC2)c1ccc(F)cc1	SENP8 block-2 75.5, SENP6 inh 87.7 | SENP8 confirm 88.5 | SENP6 confirm 86.5 | SENP7 conf 94.3 | Casp3 select 80.3 | Luc interf 78.1
O=C(NCC1CCCCC1)c1csc([C@@H]2C[C@H](O)[C@@H](CO)O2)n1	none (no result: SENP8 block-2, SENP6 inh, Apaf-1 inh, UBC13 inh, SENP7 inh)
CC(C)c1nc(C(N)=O)c2[nH]c(=O)n(-c3ccc(F)cc3)c2n1	none
Fc1ccc(-c2cn3cc(C(F)(F)F)cc(Cl)c3n2)cc1	SENP6 inh 75, SENP7 inh 82 | SENP8 confirm 59 | SENP6 confirm 77 | SENP7 conf 86 | Casp3 select 58 | Luc interf inactive

Source: PubChem BioAssay
